Results published in ChEMBL document CHEMBL4425127 (J Med Chem, 2016).
Activity calls are given as the source filed them. The calls are words filed in the database; no cut-off is given here.

Test system: Neuraminidase (Influenza A virus (strain A/Udorn/307/1972 H3N2)), P0DOF9 [E119V,I222L]
Assay: Binding affinity to zanamivir/oseltamivir resistant recombinant Influenza A virus (A/Moscow/10/99(H3N2)) Neuraminidase N2 E119V/I222L double mutant expressed in baculovirus infected insect cells at 100 to 1000 nM measured up to 160 sec by surface plasmon resonance analysis
How it was run: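 NA covalently immobilised on CM5 chip by amine coupling. Analyte passed over at several concentrations in running buffer. BSA served as negative control protein. Constants from a steady-state affinity model; triplicate experiments.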

`COCCOCCOCCOCCOCCOCCOCCOCCOCCOCc1cn(CC(Cn2cc(COCCOCCOCCOCCOCCOCCOCCOCCOCCOC)nn2)(Cn2cc(COCCOCCOCCOCCOCCOCCOCCOCCOCCOC)nn2)Cn2cc(COCCOCCOCCOCCOCCOCCOCCOCCOCCOC)nn2)nn1` was tested, and the Activity was “inactive”.
